Calls of active or inactive are those of the source.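 How the source made its calls: active means fitted curve reaches a 35% signal drop at a concentration no higher than twice the top valid dose, in duplicate at both wavelengths; inactive means the rest, including activity in the opposite direction.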

Tested on in one assay: not listed separately
The assay can be described thus: bacterial growth inhibition with EDDHA chelator – absorbance 405 nm, dry powder, dose response (AID 624018). As to conditions: P. aeruginosa growth with EDDHA, absorbance 405 nm, 24-30 h; at 16 µM (top of the series). In a few lines: (§1)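 Signal: 405 nm absorbance for pyoverdine | Material: Pseudomonas aeruginosa strain ATCC 15692, whole bacterial cells | Buffer or medium: Succinate M9, pH 7.0, 2 µM EDDHA | Times: Bacterial growth with compound for 24-30 h at 37 °C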
As for `Cc1ccc(C(C#N)c2ccccc2OC(F)(F)F)nc1C#N` (stereo unspecified), the activity change, negative = inhibition was -20.9% (inactive).

The same assay, now with this note: P. aeruginosa growth with EDDHA, absorbance 405 nm, 24-30 h; at 50 µM (top of the series).
As for `N#Cc1cccc(C(C#N)c2ccc(Cl)cc2)n1` (stereo unspecified), the activity change, negative = inhibition was -11.9% (inactive).

On to `N#CC(c1cccc(Cl)n1)c1ccccc1OC(F)(F)F` (stereo unspecified), for which the activity change, negative = inhibition was -14.6% (inactive).

Regarding `Cc1cccc(C(C#N)c2ccc(Cl)cc2)n1` (stereo unspecified), the activity change, negative = inhibition is -2.34% (inactive).

`Cc1ccc(C(C#N)c2ccc(F)cc2)nc1C#N` (stereo unspecified): the activity change, negative = inhibition was -6.49% (inactive).

For the compound `N#CC(CC1CC1)c1ccc(Cl)cc1` (stereo unspecified), the activity change, negative = inhibition was -14.4% (inactive).

For `N#Cc1cccc(C(C#N)c2ccc(Cl)cc2F)n1` (stereo unspecified), the activity change, negative = inhibition was -14.6% (inactive).

With `N#Cc1cccc(C(C#N)c2ccc(Cl)cc2Cl)n1` (stereo unspecified), the activity change, negative = inhibition is -3.73% (inactive).

For `N#CC(c1ccc(Cl)cc1Cl)c1ncccc1Cl` (stereo unspecified), the activity change, negative = inhibition is 2.07% (inactive).

On to `CCCCC(C#N)c1ccccc1OC(F)(F)F` (stereo unspecified), for which the activity change, negative = inhibition was -4.38% (inactive).

For the compound `N#CC(c1ccc(C(F)(F)F)c(Cl)n1)c1ccc(Cl)cc1Cl` (stereo unspecified), the activity change, negative = inhibition was 4.93% (inactive).

Take `N#CC(c1ccc(C(F)(F)F)c(Cl)n1)c1ccccc1OC(F)(F)F` (stereo unspecified): the activity change, negative = inhibition is -8.72% (inactive).

For `CCCCC(C#N)c1ccc(Cl)cc1` (stereo unspecified), the activity change, negative = inhibition was -4.2% (inactive).

Take `CC(C#N)(c1ccc(Cl)cc1)c1ccc(C(F)(F)F)cn1` (stereo unspecified): the activity change, negative = inhibition is -3.75% (inactive).

With `N#CC(c1cccc(Cl)n1)c1ccc(Cl)cc1Cl` (stereo unspecified), the activity change, negative = inhibition was -22.8% (inactive).

Turning to `CCCCC(C#N)c1ccc(C(F)(F)F)cc1` (stereo unspecified), the activity change, negative = inhibition was -6.7% (inactive).

Regarding `N#CC(c1ccc(Cl)cc1)c1ccc(C(F)(F)F)cn1` (stereo unspecified), the activity change, negative = inhibition is 4.01% (inactive).

With `N#CC(c1cccc(C(F)(F)F)n1)c1ccccc1OC(F)(F)F` (stereo unspecified), the activity change, negative = inhibition is -7.42% (inactive).

With `N#Cc1cccc(C(C#N)c2ccccc2OC(F)(F)F)n1` (stereo unspecified), the activity change, negative = inhibition was -10.3% (inactive).

Take `CCCCC(C#N)c1ccc(Cl)cc1F` (stereo unspecified): the activity change, negative = inhibition is -1.21% (inactive).

Turning to `N#Cc1ccc(C(C#N)c2ccc(Cl)cc2Cl)nc1` (stereo unspecified), the activity change, negative = inhibition was 1.04% (inactive).

Take `CCCCC(C#N)c1ccc(F)cc1` (stereo unspecified): the activity change, negative = inhibition is -10.3% (inactive).

`N#Cc1ccc(C(C#N)c2ccc(Cl)cc2)nc1` (stereo unspecified): the activity change, negative = inhibition is -10.4% (inactive).

Consider `N#CC(c1ccc(F)cc1)c1ccc(C(F)(F)F)c(Cl)n1` (stereo unspecified), for which the activity change, negative = inhibition was -5.95% (inactive).

For `Cc1ccc(C(C#N)c2ccc(Cl)cc2)nc1` (stereo unspecified), the activity change, negative = inhibition was -8.79% (inactive).

Consider `N#CC(c1ccc(Cl)cc1)c1ccc(C(F)(F)F)c(Cl)n1` (stereo unspecified), for which the activity change, negative = inhibition was 11.9% (inactive).

As to `CCCC(C#N)c1ccc(Cl)cc1` (stereo unspecified), the activity change, negative = inhibition was -12.6% (inactive).

For `Cc1ccc(C(C#N)c2ccc(Cl)cc2)nc1C#N` (stereo unspecified), the activity change, negative = inhibition is -4.08% (inactive).

With `N#CC(c1ccc(C(F)(F)F)cc1)c1cccc(C(F)(F)F)n1` (stereo unspecified), the activity change, negative = inhibition is -4.57% (inactive).

With `N#CC(c1ccc(C(F)(F)F)cc1)c1cccc(Cl)n1` (stereo unspecified), the activity change, negative = inhibition is -8.88% (inactive).

For `N#CC(c1ccc(C(F)(F)F)cc1)c1ccc(C(F)(F)F)c(Cl)n1` (stereo unspecified), the activity change, negative = inhibition is -6.74% (inactive).

Turning to `CCCCC(C#N)c1ccc(Cl)cc1Cl` (stereo unspecified), the activity change, negative = inhibition was -10.8% (inactive).

The next assay concerns P. aeruginosa growth with EDDHA, absorbance 405 nm, 24-30 h. The description is as above.
Conditions: not given
In a few lines: as §1
Consider `N#CC(c1cccc(C(F)(F)F)n1)c1ccc(Cl)cc1F` (stereo unspecified), for which the AC35 is 22.7 µM.

As to `N#CC(c1ccc(Cl)cc1)c1ncccc1Cl` (stereo unspecified), the AC35 was 12.6 µM.

Take `N#CC(c1ccc(Cl)cc1)c1cccc(C(F)(F)F)n1` (stereo unspecified): the AC35 is 19.5 µM.

Turning to `N#CC(c1ccc(F)cc1)c1cccc(C(F)(F)F)n1` (stereo unspecified), the AC35 was 37.6 µM.

For the origin of these results see PubChem BioAssay AID624018 (Broad Institute, 2012).
